Converted amounts (≈) assume the structure as drawn. The source made the active and inactive calls. The rule behind the calls is not given here.
How the values were obtained:
[1] = Distribution coefficient, logD of compound at pH 7.4 by shake flask method based LC-MS/MS analysis; type: physicochemical; details: octanol/water
Outline: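 Shake-flask method: compound diluted from 10 mM DMSO stock into equal volumes of octanol and PBS, final concentration 100 µM. Shaken 12 h, then centrifuged. Both layers analysed in triplicate by LC-MS/MS (MRM, C8 UPLC). LogD = log10 of the octanol/buffer peak-area ratio.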

[2] = Kinetic solubility of compound in PBS at pH 7.4 by UV-VIS absorption spectrophotometry analysis; type: physicochemical; details: for solubility kinetic: PBS, read-out: Kinetic_solubility
Outline: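 A 10 mM DMSO stock was diluted into PBS pH 7.4 at a target of 200 µM (final PBS:DMSO 98:2), in triplicate. Agitated 500 rpm for 90 min, then filtered. Filtrate diluted to PBS:DMSO 80:20 and its UV absorbance compared against a 200–6.75 µM standard series to give the concentration remaining in solution.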

[3] = target: T1, N-formyl peptide receptor 2 (Homo sapiens, UniProt P25090); experiment: Agonist activity at FPRL1 (unknown origin) expressed in CHO-K1 cells assessed as increase in calcium mobilization incubated for 2.5 hrs by cellular based FLIPR assay; type: functional, cell-based
T1 sequence (P25090 whole entry): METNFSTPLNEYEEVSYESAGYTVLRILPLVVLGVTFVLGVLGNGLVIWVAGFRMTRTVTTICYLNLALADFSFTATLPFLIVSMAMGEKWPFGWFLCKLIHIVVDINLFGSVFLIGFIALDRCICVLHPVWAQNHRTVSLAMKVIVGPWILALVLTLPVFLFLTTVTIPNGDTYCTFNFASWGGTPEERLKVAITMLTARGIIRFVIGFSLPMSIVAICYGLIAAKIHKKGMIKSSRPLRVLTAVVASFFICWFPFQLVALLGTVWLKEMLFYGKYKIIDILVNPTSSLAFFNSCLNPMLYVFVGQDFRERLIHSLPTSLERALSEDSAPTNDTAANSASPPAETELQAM
Outline: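 CHO-K1 cells overexpressing hFPR2, plated at 20,000 cells/well in F-12 with 10% FBS and held overnight at 37 °C. Loaded with FLIPR Calcium 6 dye for 2 h at 37 °C, then 30 min at RT in the dark. Compounds were half-log serially diluted from 10 mM stocks in HBSS/20 mM HEPES. Cytosolic Ca2+ rise read on FLIPR Tetra. WKYMVm served as control.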

[4] = target: T2, N-formyl peptide receptor 2 (Homo sapiens) (UniProt P25090); experiment: Agonist activity at FPRL1 (unknown origin) expressed in CHO-K1 cells assessed as increase in calcium mobilization […] incubated for 2.5 hrs by cellular based FLIPR assay; type: functional, cell-based
T2 sequence (whole entry): T1 sequence (P25090 whole entry)
Outline: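 CHO-K1 cells overexpressing human FPR2 (PathHunter FPRL1 line), plated at 20,000/well in F-12 with 10% FBS and held 1 h RT, then overnight at 37 °C. Calcium 6 dye loaded 2 h at 37 °C, then 30 min RT in the dark. Compounds were half-log serially diluted from 10 mM stocks in HBSS with 20 mM HEPES. Cytosolic Ca2+ rise read on FLIPR Tetra.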

[5] = Microsomal stability in human liver microsomes assessed as half life at 1 uM preincubated for 5 mins followed by NADPH regenerating system addition measured after 30 mins by LC-MS/MS analysis; type: ADME, Microsome; details: t1/2, time 35 min
Outline: (§1)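 Human or mouse liver microsomes (0.2 mg/mL protein) with compound at 1 µM final, pre-incubated 5 min at 37 °C. Reaction started with NADPH generating solution and agitated at 37 °C, with samples quenched up to 30 min. Centrifuged; supernatant analysed in triplicate by LC-MS.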

[6] = Microsomal stability in mouse liver microsomes assessed as half life at 1 uM preincubated for 5 mins followed by NADPH regenerating system addition measured after 30 mins by LC-MS/MS analysis; type: ADME, Microsome; details: t1/2, time 35 min; outline: as §1
[7] = target: T1, N-formyl peptide receptor 2; experiment: Agonist activity at FPRL1 (unknown origin) expressed in CHO-K1 cells assessed as stimulation of beta-arrestin recruitment incubated for 150 mins by beta-galactosidase based PathHunter assay; type: functional, cell-based
Outline: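 PathHunter CHO-K1 FPRL1 cells expressing β-gal enzyme-fragment complementation, 5000 cells/well, held overnight at 37 °C. Stimulated with half-log serial dilutions of compounds (10 mM stocks in PBS) for 150 min at 37 °C. High control was WKYMVm at 100 nM. Detection reagent added for 60 min at RT in the dark, then chemiluminescence read.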

[8] = target: T2, N-formyl peptide receptor 2 (Homo sapiens); experiment: Agonist activity at FPRL1 (unknown origin) expressed in CHO-K1 cells assessed as stimulation of beta-arrestin recruitment […] incubated for 150 mins by beta-galactosidase based PathHunter assay; type: functional, cell-based
Outline: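 PathHunter CHO-K1 FPRL1 cells carry complementing β-galactosidase fragments. Plated at 5000/well, held 1 h RT, then overnight at 37 °C. Compounds were half-log serially diluted from 10 mM stocks in PBS. Stimulation 150 min at 37 °C; W-peptide (WKYMVm, 100 nM) was the high control. Detection reagent added for 60 min RT in the dark, with chemiluminescence read-out.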

[9] = filed as agonist, time 0.067 hrs, in the assay text read “measured for 240 s” for “incubated for 2.5 hrs”

logD ([1]; read-out: logD) | solubility kinetic [2] [µM] | EC50 ([3]; read-out: EC50) [µM] | Emax [4, 9] [%] | half-life at 1 µM [5] [h] | half-life at 1 µM [6] [h] | EC50 ([7]; read-out: EC50) [µM] | Emax ([8]; filed as agonist) [%] | EC50 ([3]; cho-k1) | Emax ([4]; time 2.5 hrs) | EC50 ([7]; cho-k1) | Emax [8] | logD [1] | Kinetic_solubility ([2]; buffer) [µM] | Compound
0.8 | 227 (≈ 89.7 µg/mL) | 0.27 | 84 | 6.35 | 2.33 | 3.29 | 102 | – | – | – | – | – | – | O=C(Nc1ccc(Br)cc1)NC1CCN(CC2CCNCC2)C1=O (configuration not stated)
3 | 207 (≈ 94.7 µg/mL) | 0.37 | – | 0.933 | 0.6 | 0.7 | – | – | – | – | – | – | – | O=C(Nc1ccc(Br)cc1)NC1CCN(C2CCN(Cc3ccccc3)C2)C1=O (stereo in doubt; 18)
2 | – | – | – | 6.83 | – | – | – | Not Active | inactive | Not Active | inactive | – | – | CC(NC(=O)NC1CCN(c2ccccc2)C1=O)c1ccncc1 (configuration not stated)
3.5 | 152 (≈ 71.7 µg/mL) | 0.35 | 76 | 1.87 | 1.17 | 2.87 | 96 | – | – | – | – | – | – | O=C(Nc1ccc(Br)cc1)NC1CCN(C2CCN(Cc3ccccc3)CC2)C1=O (configuration not stated)
– | – | – | 71 | – | – | – | 89 | – | – | – | – | – | – | CC(C)(C)OC(=O)N1CCC[C@H](N2CCC(NC(=O)Nc3ccc(Br)cc3)C2=O)C1 (stereo in doubt; 19) [listing 1 of 2 here]
– | – | – | 128 | – | – | – | 100 | – | – | – | – | – | – | O=C(Nc1ccc(Br)cc1)NC1CCN(C2CCN(Cc3ccccc3)C2)C1=O (stereo in doubt; 17) [listing 1 of 2 here]
0.3 | 234 (≈ 89.2 µg/mL) | 0.23 | 68 | – | – | 1.03 | 100 | – | – | – | – | – | – | O=C(Nc1ccc(Br)cc1)NC1CCN(C2CCNCC2)C1=O (configuration not stated)
1.99 | – | – | – | 5.48 | 5.95 | – | – | Not Active | inactive | Not Active | inactive | – | – | COc1ccc(CNC(=O)NC2CCN(c3ccccc3)C2=O)cc1 (configuration not stated)
– | 71 (≈ 34.2 µg/mL) | 0.13 | – | – | – | 1.38 | – | – | – | – | – | > 4 | – | CC(C)(C)OC(=O)N1CCC[C@H](N2CCC(NC(=O)Nc3ccc(Br)cc3)C2=O)C1 (stereo in doubt; 19) [listing 2 of 2 here]
2.5 | 192 (≈ 93.2 µg/mL) | 0.25 | 99 | 3.78 | 2.02 | 2.25 | 93 | – | – | – | – | – | – | O=C(Nc1ccc(Br)cc1)NC1CCN(CC2CCN(Cc3ccccc3)CC2)C1=O (configuration not stated)
4.3 | 3 (≈ 1.32 µg/mL) | – | – | 11 | – | 3.76 | 103 | Not Active | inactive | – | – | – | – | O=C(Nc1ccc(Br)cc1)NC1CCN(c2cnn(-c3ccncc3)c2)C1=O (configuration not stated)
– | – | – | – | – | – | – | – | Not Active | inactive | Not Active | inactive | – | – | CCc1ccc(C(C)NC(=O)NC2CCN(c3cnn(C)c3)C2=O)cc1 (configuration not stated)
– | – | 2.7 | – | – | – | 1.37 | – | – | – | – | – | 3.3 | 210 | O=C(Nc1ccc(Br)cc1)NC1CCN(C2CCN(Cc3ccccc3)C2)C1=O (stereo in doubt; 17) [listing 2 of 2 here]
1 | – | – | – | – | – | – | – | Not Active | inactive | Not Active | inactive | – | – | CC1CC(NC(=O)NCc2nccn2C)C(=O)N1c1ccccc1 (configuration not stated)

From ChEMBL document CHEMBL5038608, “Design, synthesis, and biological evaluation of novel pyrrolidinone small-molecule Formyl peptide receptor 2 agonists” (Eur J Med Chem, 2021)
